Calls of active or inactive are those of the source.
Tests used:
Mus musculus [1] = experiment: Neurotoxicity in mouse at 100 mg/kg, ip after 0.5 hrs by rotarod test; assay type: toxicity, organism-based; details: in vivo
How it was run: (§1)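 Mice were dosed ip with compound suspended in 0.5% methylcellulose. Rotarod: a 1 in. knurled rod turning at 6 rpm. Neurotoxicity was scored as failure to stay on the rod for at least 1 min in each of three trials. Results are given as the number of animals affected out of the number tested.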

Mus musculus [2] = experiment: Anticonvulsant activity in mouse assessed as protection against maximal electric shock-induced seizures at 100 mg/kg, ip measured after 4 hrs; assay type: functional, organism-based
How it was run: (§2)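 Mice dosed ip with suspension in 0.5% methylcellulose; maximal electroshock applied at the listed time after dosing. Protection = abolition of hindlimb tonic extension component of seizure; reported as animals protected/animals tested.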

Mus musculus [3] = experiment: Anticonvulsant activity in mouse assessed as protection against subcutaneous pentylenetetrazol-induced seizures at 30 mg/kg, ip measured after 4 hrs; assay type: functional, organism-based
How it was run: (§3)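 Mice dosed ip as 0.5% methylcellulose suspension; pentylenetetrazole 85 mg/kg in 0.9% NaCl injected subcutaneously into posterior midline, animals watched at least 30 min. Protection = no threshold seizure (single clonic spasm episode lasting ≥5 s); scored protected/tested.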

Mus musculus [4] = experiment: Neurotoxicity in mouse at 30 mg/kg, ip after 4 hrs by rotarod test; assay type: toxicity, organism-based; details: in vivo; how it was run: as §1
Mus musculus [5] = experiment: Anticonvulsant activity in mouse assessed as protection against maximal electric shock-induced seizures at 100 mg/kg, ip measured after 0.5 hrs; assay type: functional, organism-based; how it was run: as §2
Mus musculus [6] = experiment: Neurotoxicity in mouse at 30 mg/kg, ip after 0.5 hrs by rotarod test; assay type: toxicity, organism-based; details: in vivo; how it was run: as §1
Mus musculus [7] = experiment: Anticonvulsant activity in mouse assessed as protection against subcutaneous pentylenetetrazol-induced seizures at 100 mg/kg, ip measured after 4 hrs; assay type: functional, organism-based; how it was run: as §3
Mus musculus [8] = experiment: Anticonvulsant activity in mouse assessed as protection against maximal electric shock-induced seizures at 30 mg/kg, ip measured after 4 hrs; assay type: functional, organism-based; how it was run: as §2
Mus musculus [9] = experiment: Anticonvulsant activity in mouse assessed as protection against maximal electric shock-induced seizures at 10 mg/kg, ip measured after 0.5 hrs; assay type: functional, organism-based; how it was run: as §2
Mus musculus [10] = experiment: Anticonvulsant activity in mouse assessed as protection against subcutaneous pentylenetetrazol-induced seizures at 100 mg/kg, ip measured after 0.5 hrs; assay type: functional, organism-based; how it was run: as §3
Mus musculus [11] = experiment: Anticonvulsant activity in mouse assessed as protection against subcutaneous pentylenetetrazol-induced seizures at 30 mg/kg, ip measured after 0.5 hrs; assay type: functional, organism-based; how it was run: as §3
Mus musculus [12] = experiment: Neurotoxicity in mouse at 300 mg/kg, ip after 0.5 hrs by rotarod test; assay type: toxicity, organism-based; details: in vivo; how it was run: as §1
Mus musculus [13] = experiment: Anticonvulsant activity in mouse assessed as protection against maximal electric shock-induced seizures at 3 mg/kg, ip measured after 0.5 hrs; assay type: functional, organism-based; how it was run: as §2
Mus musculus [14] = experiment: Neurotoxicity in mouse at 100 mg/kg, ip after 4 hrs by rotarod test; assay type: toxicity, organism-based; details: in vivo; how it was run: as §1
Mus musculus [15] = experiment: Anticonvulsant activity in mouse assessed as protection against maximal electric shock-induced seizures at 30 mg/kg, ip measured after 0.5 hrs; assay type: functional, organism-based; how it was run: as §2
Rattus norvegicus [16] = experiment: Neurotoxicity in rat at 30 mg/kg, ip after 0.5 hrs by rotarod test; assay type: toxicity, organism-based; details: in vivo
Rattus norvegicus [17] = experiment: Anticonvulsant activity in rat assessed as protection against maximal electric shock-induced seizures at 30 mg/kg, ip measured after 2 hrs; assay type: functional, organism-based
How it was run: (§4)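 Rats dosed ip or orally as 0.5% methylcellulose suspension; maximal electroshock at listed time. Protection = abolition of hindlimb tonic extension; 4 rats per group, scored protected/tested.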

Rattus norvegicus [18] = experiment: Anticonvulsant activity in rat assessed as protection against maximal electric shock-induced seizures at 30 mg/kg, po measured after 1 hr; assay type: functional, organism-based; how it was run: as §4
Rattus norvegicus [19] = experiment: Neurotoxicity in rat at 30 mg/kg, po after 0.5 hrs by rotarod test; assay type: toxicity, organism-based; details: in vivo
Mus musculus [20] = experiment: Anticonvulsant activity in mouse assessed as protection against 6 Hz psychomotor seizure at 100 mg/kg, ip after 4 hrs; assay type: functional, organism-based
How it was run: (§5)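 Suspension in 0.5% methylcellulose given ip to mice; corneal stimulation with 0.2 ms monopolar rectangular pulses at 6 Hz for 3 s from a constant current device, mice restrained then released to observation cage. Protected if normal exploratory behaviour resumed within 10 s of stimulation. Scored as protected/tested, 4 mice per group.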

Rattus norvegicus [21] = experiment: Anticonvulsant activity in rat assessed as protection against maximal electric shock-induced seizures at 30 mg/kg, po measured after 2 hrs; assay type: functional, organism-based; how it was run: as §4
Rattus norvegicus [22] = experiment: Neurotoxicity in rat at 30 mg/kg, po after 4 hrs by rotarod test; assay type: toxicity, organism-based; details: in vivo
Rattus norvegicus [23] = experiment: Anticonvulsant activity in rat assessed as protection against maximal electric shock-induced seizures at 30 mg/kg, po measured after 4 hrs; assay type: functional, organism-based; how it was run: as §4
Mus musculus [24] = experiment: Neurotoxicity in mouse at 100 mg/kg, ip after 2 hrs by rotarod test; assay type: toxicity, organism-based; details: in vivo; how it was run: as §1
Rattus norvegicus [25] = experiment: Anticonvulsant activity in rat assessed as protection against maximal electric shock-induced seizures at 30 mg/kg, po measured after […]; assay type: functional, organism-based
Mus musculus [26] = experiment: Anticonvulsant activity in mouse assessed as protection against maximal electric shock-induced seizures at 100 mg/kg, ip measured after […]; assay type: functional, organism-based
Mus musculus [27] = experiment: Neurotoxicity in mouse at 100 mg/kg, ip after 1 hr by rotarod test; assay type: toxicity, organism-based; details: in vivo; how it was run: as §1
Rattus norvegicus [28] = experiment: Neurotoxicity in rat at 30 mg/kg, ip after […] by rotarod test; assay type: toxicity, organism-based; details: in vivo
Mus musculus [29] = experiment: Anticonvulsant activity in mouse assessed as protection against 6 Hz psychomotor seizure at 100 mg/kg, ip after 2 hrs; assay type: functional, organism-based; how it was run: as §5
Rattus norvegicus [30] = experiment: Neurotoxicity in rat at 30 mg/kg, po after 2 hrs by rotarod test; assay type: toxicity, organism-based; details: in vivo
Rattus norvegicus [31] = experiment: Neurotoxicity in rat at 30 mg/kg, po after […] by rotarod test; assay type: toxicity, organism-based; details: in vivo
Rattus norvegicus [32] = experiment: Neurotoxicity in rat at 30 mg/kg, ip after 1 hr by rotarod test; assay type: toxicity, organism-based; details: in vivo
Rattus norvegicus [33] = experiment: Anticonvulsant activity in rat assessed as protection against maximal electric shock-induced seizures at 30 mg/kg, po measured after 0.5 hrs; assay type: functional, organism-based; how it was run: as §4
Rattus norvegicus [34] = experiment: Neurotoxicity in rat at 30 mg/kg, ip after 4 hrs by rotarod test; assay type: toxicity, organism-based; details: in vivo
Rattus norvegicus [35] = experiment: Neurotoxicity in rat at 30 mg/kg, po after 1 hr by rotarod test; assay type: toxicity, organism-based; details: in vivo
Rattus norvegicus [36] = experiment: Anticonvulsant activity in rat assessed as protection against maximal electric shock-induced seizures at 30 mg/kg, ip measured after 4 hrs; assay type: functional, organism-based; how it was run: as §4
Rattus norvegicus [37] = experiment: Neurotoxicity in rat at 30 mg/kg, ip after 2 hrs by rotarod test; assay type: toxicity, organism-based; details: in vivo
Mus musculus [38] = experiment: Neurotoxicity in mouse at 50 mg/kg, ip after 4 hrs by rotarod test; assay type: toxicity, organism-based; details: in vivo; how it was run: as §1
Mus musculus [39] = experiment: Neurotoxicity in mouse at 50 mg/kg, ip after 1 hr by rotarod test; assay type: toxicity, organism-based; details: in vivo; how it was run: as §1
Mus musculus [40] = experiment: Neurotoxicity in mouse at 50 mg/kg, ip after 2 hrs by rotarod test; assay type: toxicity, organism-based; details: in vivo; how it was run: as §1

For Cc1cc(C)c(OCCN[C@H](C)CO)c(C)c1, the Activity (Mus musculus [1]) was “Toxic”, the Activity (Mus musculus [2]) was “inactive” and the Activity (Mus musculus [3]) was “inactive”. The Activity (Mus musculus [4]) was “Non-toxic”, the Activity (Mus musculus [5]) was “Active” and the Activity (Mus musculus [6]) was “Non-toxic”. The Activity (Mus musculus [7]) was “inactive”, the Activity (Mus musculus [8]) was “inactive” and the Activity (Mus musculus [9]) was “inactive”. For the same compound, the Activity (Mus musculus [10]) was “inactive”, the Activity (Mus musculus [11]) was “inactive” and the Activity (Mus musculus [12]) was “Toxic”. The Activity (Mus musculus [13]) was “inactive”, the Activity (Mus musculus [14]) was “Non-toxic” and the Activity (Mus musculus [15]) was “Active”.
With Cc1cccc(OCCCN2CCC(O)CC2)c1C the Activity (Rattus norvegicus [16]) was “Non-toxic”, the Activity (Rattus norvegicus [17]) was “inactive” and the Activity (Rattus norvegicus [18]) was “inactive”. For the same compound, the Activity (Mus musculus [2]) was “inactive”, the Activity (Rattus norvegicus [19]) was “Non-toxic” and the Activity (Mus musculus [20]) was “inactive”. For the same compound, the Activity (Rattus norvegicus [21]) was “inactive”, the Activity (Rattus norvegicus [22]) was “Non-toxic” and the Activity (Rattus norvegicus [23]) was “inactive”. The Activity (Mus musculus [24]) was “Non-toxic”, the Activity (Rattus norvegicus [25]) was “inactive” and the Activity (Mus musculus [26]) was “Active”. For the same compound, the Activity (Mus musculus [27]) was “Non-toxic”, the Activity (Rattus norvegicus [28]) was “Non-toxic” and the Activity (Mus musculus [5]) was “Active”. For the same compound, the Activity (Mus musculus [29]) was “inactive”, the Activity (Rattus norvegicus [30]) was “Non-toxic” and the Activity (Rattus norvegicus [31]) was “Non-toxic”. The Activity (Rattus norvegicus [32]) was “Non-toxic”, the Activity (Rattus norvegicus [33]) was “inactive” and the Activity (Rattus norvegicus [34]) was “Non-toxic”. The Activity (Rattus norvegicus [35]) was “Non-toxic”, the Activity (Rattus norvegicus [36]) was “inactive” and the Activity (Mus musculus [14]) was “Non-toxic”. For the same compound, the Activity (Rattus norvegicus [37]) was “Non-toxic”.
For Cc1cccc(C)c1OCCOCCN[C@H](C)CO, the Activity (Mus musculus [1]) was “Toxic”, the Activity (Mus musculus [38]) was “Non-toxic” and the Activity (Mus musculus [39]) was “Non-toxic”. The Activity (Mus musculus [4]) was “Non-toxic”, the Activity (Mus musculus [40]) was “Non-toxic” and the Activity (Mus musculus [6]) was “Non-toxic”. The Activity (Mus musculus [12]) was “Toxic”.
Cc1cccc(OCCN2CCC(O)CC2)c1C was tested, and the Activity (Mus musculus [24]) was “Non-toxic” and the Activity (Mus musculus [14]) was “Non-toxic”.
